These results are taken from PMC3163034 (Digestive diseases and sciences, 2011).

Structures can show the parent of a compound that is named as a salt.

The nature of series [1]: Ussing-chamber permeability across excised mouse intestinal segments. The series is classed as in vitro ADME, mice. Conditions: for Peff, Colon (mean ± SD) / Peff, Small intestine (mean ± SD): 1 mg/ml mucosal side, pH 7.4, 37°C. The gist of the method: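 Freshly isolated jejunum and left-sided colon from naive and 7-day DSS-treated mice, mounted with 0.3 cm2 exposed area. Both sides held 5 ml Krebs buffer, pH 7.4, 37°C, gassed with 95% O2/5% CO2. Test compound added mucosally (final 1 mg/ml). Serosal samples taken every 20 min from 0 to 120 min, in triplicate, and measured by LC-MS/MS. Peff = (dC/dt)·V/(A·Co).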

The nature of series [2]: Plasma levels of orally administered AT1a antagonists in DSS-treated mice. It counts as in vivo. Conditions: 10 mg/kg; for Cmax at 2 h: mouse, plasma, po. The gist of the method:
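Mice given DSS for 7 days received test compound orally at 10 mg/kg and were killed 2 h later. Plasma was collected by cardiac puncture, diluted tenfold in mobile phase, and quantified by LC-MS/MS on a C18 column (150 × 2.0 mm, 0.2 ml/min). Data are mean ± SD, n = 5.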

A short description of series [3]: Blood pressure and heart rate by tail-cuff in DSS mice. The series is classed as in vivo. The following applies: transanal treatment, compared to naive group. The gist of the method: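 Mice received DSS in drinking water for 7 days plus daily transanal test compound (100 or 10 mg/kg/day) suspended in ddH2O, 0.25 ml total, via blunt needle. Naive controls received transanal water only. Heart rate and blood pressure were taken by automated noninvasive tail-cuff on DSS day 6, 1 h before (Pre) and 2 h after (Post) transanal dosing. Data are mean ± SD.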

Series [4] is described as follows: Colonic mucosa and mesenteric blood flow by laser Doppler perfusion imaging. It counts as in vivo, mice. The following applies: 7 days of DSS, transanal treatment, n = 6; for Colonic blood flow at the mucosal level: naive 1.91 ± 0.26, mean ± SD; for Mesenteric blood flow: naive 2.82 ± 0.23, mean ± SD. The gist of the method: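 After 7 days of DSS in drinking water, with daily transanal test compound (10 or 100 mg/kg/day) or water, and naive controls, mice (n = 6/group) were anesthetized just before harvest. Median laparotomy exposed the mesentery. A […] LDPI beam 12 cm above scanned the mesentery and 2 cm of distal colonic mucosa. Perfusion was normalized to total pixel area (mean ± SD).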

The conditions of series [5]: rats; cited from earlier work.
For series [6] the following is noted: Normal rat jejunum, Ussing chamber; cited from earlier work.
Setting [7] is: 2 h after oral administration, DSS mice.

For orientation: Cmax means the maximum level reached in the sampled fluid or tissue. In the case of `CCCCc1ncc(CO)n1Cc1ccc(-c2ccccc2-c2nn[nH]n2)cc1` [DCL, 2-butyl-1-[[2′-(2H-tetrazol-5-yl)[1,1′-biphenyl]-4-yl]methyl]-1H-imidazole-5-methanol], in series [1] (DSS-treated mice (7 days)), the Peff, Colon (mean ± SD) worked out at 2.66 ± 0.96 ×10⁻⁶ cm/s and the Peff, Small intestine (mean ± SD) was 1.52 ± 1.31 ×10⁻⁶ cm/s. In series [1] (Normal (naive) mice), this molecule displayed a Peff, Colon (mean ± SD) of 1.58 ± 1.24 ×10⁻⁶ cm/s and a Peff, Small intestine (mean ± SD) of 1.37 ± 0.15 ×10⁻⁶ cm/s. In addition, the “permeability coefficient compared to other AT1aR-antagonists” value in series [1] (Ussing chamber, both naive- and DSS-treated specimens) was “threefold to sixfold lower”. In series [2] (setting [7]), the “plasma level compared to candesartan” value is reported as “over tenfold lower” and the “plasma level compared to losartan” value is “threefold lower”. The molecule also gave a Cmax at 2 h in series [2] of 37.8 ± 26.4 ng/mL. In addition, the Heart rate entry in series [3] was “not significantly different”. Further, in series [4], the “Colonic blood flow at the mucosal level” value is “failed to change” and the Mesenteric blood flow result is “failed to change”. For the same molecule, in series [5], the “oral 50% effective dose (ED50, blood pressure lowering)” value was greater than 100 mg/kg.

Consider `C[C@H](N[C@@H](CCc1ccccc1)C(=O)O)C(=O)N1CCC[C@H]1C(=O)O` [Enalaprilat], for which, in series [6], the “Peff, Small intestine” value is 6e+12 ×10⁻⁶ cm/s.

In series [1] (DSS-treated mice (7 days)), `CCOc1nc2cccc(C(=O)O)c2n1Cc1ccc(-c2ccccc2-c2nnn[nH]2)cc1` [candesartan, 2-ethoxy-1-[[2′-(2H-tetrazol-5-yl)[1,1′-biphenyl]-4-yl]methyl]-1H-benzimidazole-7-carboxylic acid] showed a Peff, Colon (mean ± SD) of 5.94 ± 4.41 ×10⁻⁶ cm/s and a Peff, Small intestine (mean ± SD) of 3.85 ± 2.03 ×10⁻⁶ cm/s. In series [1] (Normal (naive) mice), this molecule yielded a Peff, Colon (mean ± SD) of 4.13 ± 3.04 ×10⁻⁶ cm/s and a Peff, Small intestine (mean ± SD) of 7.85 ± 5.91 ×10⁻⁶ cm/s. This molecule also came in with a Cmax at 2 h in series [2] of 569 ± 188 ng/mL. For the same molecule, in series [3], the Heart rate entry is recorded as “did decline significantly”. For the same molecule, in series [4], the “Colonic blood flow at the mucosal level” value stood at 0.92 ± 0.20 and the Mesenteric blood flow worked out at 1.56 ± 0.33.

In series [1] (DSS-treated mice (7 days)), `CCCCc1nc(Cl)c(CO)n1Cc1ccc(-c2ccccc2-c2nn[nH]n2)cc1` [losartan, 2-butyl-4-chloro-1-[[2′-(2H-tetrazol-5-yl)[1,1′-biphenyl]-4-yl]methyl]-1H-imidazole-5-methanol, mono-potassium salt] gave a Peff, Colon (mean ± SD) of 5.77 ± 3.37 ×10⁻⁶ cm/s and a Peff, Small intestine (mean ± SD) of 5.24 ± 1.4 ×10⁻⁶ cm/s. In series [1] (Normal (naive) mice), this molecule came in with a Peff, Colon (mean ± SD) of 6.4 ± 5.6 ×10⁻⁶ cm/s and a Peff, Small intestine (mean ± SD) of 4.21 ± 1.67 ×10⁻⁶ cm/s. For the same molecule, the highest level in series [2] (Cmax at 2 h) was 117 ± 87 ng/mL. Besides, the Heart rate entry in series [3] was “not significantly different”. In series [4], the “Colonic blood flow at the mucosal level” value was 0.88 ± 0.32 and the Mesenteric blood flow is recorded as 1.97 ± 0.58. Moreover, in series [5], the “oral 50% effective dose (ED50, blood pressure lowering)” value is 0.59 mg/kg.
